Measurements from different studies.
Protocols differ between the studies behind these lines.
Target: Phosphatidylinositol 4,5-bisphosphate 3-kinase catalytic subunit gamma isoform (PIK3CG, Homo sapiens, UniProt P48736)

Cc1cnc(Nc2ccc(C(=O)N3CCC(N4CCCC4)CC3)cc2)nc1-c1cc2ccccc2s1 — remaining binding (binding; competition with immobilised ligand; 1 µM): 81%
C[C@H]1CCN(c2nccc(-c3cnn4ncccc34)n2)C1 — remaining binding (binding; 1 µM): 82%
O=C(c1ccc(Nc2nccc(-c3cc4ccccc4s3)n2)cc1)N1CCC(N2CCCC2)CC1 — remaining binding (binding; competition with immobilised ligand; 1 µM): 27%
Cn1cc(Cl)c2c(Oc3c(F)cc(Nc4cc(Cl)nc(N)n4)cc3F)ccnc21 — remaining binding (cell-free assay; competition with immobilised ligand; 0.1 µM): 82%
Cc1cnn2ncc(-c3ccnc(N(C)C)n3)c2c1 — remaining binding (binding; 1 µM): 47%
C[C@H](c1cccc(C#N)c1)n1cc(Cl)cc(C(N)=O)c1=N — remaining binding (cell-free assay; competition with immobilised ligand; 1 µM): 98%
CN(c1nccc(-c2cnn3ncccc23)n1)C1CC1 — remaining binding (binding; 1 µM): 100%
CNC(=O)[C@@H]1CC[C@@H](n2c(-c3ccc4cnccc4c3)nc3ccc(C(=O)NCc4cccc(C(N)=O)c4)cc32)C1 — remaining binding (binding; competition with immobilised ligand; 1 µM): 100%
COc1ncc2cc3ccccc3nc2c1C#N — remaining binding (cell-free assay; competition with immobilised ligand; 5 µM): 100%
FC(F)(F)c1ccc2c(c1)nc(-c1cccnc1)n2C1CC1 — remaining binding (cell-free assay; competition with immobilised ligand; 1 µM): 92%
c1cnn2ncc(-c3ccnc(N4CCC45COC5)n3)c2c1 — remaining binding (binding; 1 µM): 74%
O=C(NCCCN1CCOCC1)c1ccc(Nc2ncc(Cl)c(-c3ccc(Cl)s3)n2)cc1 — remaining binding (binding; competition with immobilised ligand; 1 µM): 100%
CN1CCN(c2cnc3c(C4CCN(C(=O)c5ccc(OC(F)(F)F)cc5N)CC4)ncnc3c2)CC1 — remaining binding (cell-free assay; competition with immobilised ligand; 1 µM): 95%
N[C@@H]1CCN(c2nccc(-c3cnn4ncccc34)n2)C1 — remaining binding (binding; 1 µM): 100%
CCCCN(CCCC)C(=O)CN1C[C@H](c2cc(OC)c3c(c2)OCO3)[C@@H](C(=O)O)[C@@H]1CC(C)(C)CCC — remaining binding (cell-free assay; competition with immobilised ligand; 1 µM): 76.9%
C=CC(=O)N1CCC(C(=O)NCC(=O)N2CCN(c3nc(-c4cnc(N)nc4C(F)F)nc(N4CCOCC4)n3)CC2)CC1 — remaining binding (binding; competition with immobilised ligand; 1 µM): 0.1%
CN(C)c1nccc(-c2cnc3ncccn23)n1 — remaining binding (binding; 1 µM): 39%
NS(=O)(=O)c1cc(NC(=O)Cc2ccccc2)ccc1Oc1cccc(Cl)c1 — remaining binding (cell-free assay; competition with immobilised ligand; 1 µM): 77%
N#Cc1ccccc1CSc1nnc2c(n1)[nH]c1ccccc12 — remaining binding (binding; competition with immobilised ligand; 10 µM): 100%
COc1cnc(Nc2cccc(S(N)(=O)=O)c2)nc1N1CCN(c2ccccc2)C(=O)C1 — remaining binding (binding; competition with immobilised ligand; 1 µM): 34%
O=C(Nc1cccnn1)N1CCC(=Cc2cccc(Oc3ccc(C(F)(F)F)cn3)c2)CC1 — remaining binding (cell-free assay; competition with immobilised ligand; 1 µM): 100%
CN(CCCC(F)(F)F)c1nccc(-c2cnn3ncccc23)n1 — remaining binding (binding; 1 µM): 100%
O=C(NCC1CCOCC1)c1n[nH]cc1NC(=O)c1c(F)cccc1F — remaining binding (binding; competition with immobilised ligand; 1 µM): 100%
